Measured values as given in ChEMBL document CHEMBL4725490, “Decreasing HepG2 Cytotoxicity by Lowering the Lipophilicity of Benzo[d]oxazolephosphinate Ester Utrophin Modulators” (ACS Med Chem Lett, 2020).
Converted amounts (≈) assume the structure as drawn. The source made the active and inactive calls. No cut-off for these calls is given here.

Assays:
[1] = Inhibition of firefly luciferase activity using ATP as substrate preincubated followed by substrate addition and measured after 15 mins by firefly luciferase reporter gene assay; parameters: species or system Photinus pyralis
Outline: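 Biochemical counter-screen measuring direct inhibition of recombinant firefly luciferase enzyme activity, used to flag interference in the H2K reporter assay.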

[2] = Lipophilicity, log D of the compound at pH 7.4; conditions: buffer
[3] = Kinetic aqueous solubility of the compound
[4] = Protein binding in mouse plasma
[5] = Half life in mouse hepatocyte; conditions: hepatocytes
[6] = Apparent permeability across apical to basolateral side in human Caco2 cells; conditions: Caco-2
[7] = Apparent permeability across basolateral to apical side in human Caco2 cells; conditions: Caco-2
[8] = organism: Mus musculus; assay: Modulation activity of utrophin in dystrophic mouse muscle cells assessed increase in utrophin protein level by western blot analysis relative to control; conditions: filed as modulator
Outline: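 LUmdx dystrophic mouse muscle cells were treated with compound, and utrophin protein was quantified by Western blot. Values are fold increase in utrophin level.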

[9] = system: HepG2; assay: Cytotoxicity against human HepG2 cells assessed as reduction in cell viability incubated for 40 hrs by cell titer glo assay; type: ADME, cell-based; conditions: HepG2, 40 h
[10] = Intrinsic clearance in mouse hepatocyte; conditions: hepatocytes

Compound	IC50 [1]	logD [2]	solubility kinetic [3] [µM]	fraction unbound [4]	half-life [5] [min]	IC50 ([1]; read-out: IC50) [µM]	Papp A→B [6] [×10⁻⁶ cm/s]	Papp B→A [7] [×10⁻⁶ cm/s]	Activity [8]	IC50 [9] [µM]	PPB [4] [%]	CLH [10] [µL/min/10^6 cells]
CCP(=O)(OC)c1ccc2oc(-c3cccnc3C(F)(F)F)nc2c1 (stereo not given)	Not Active	2.2	854 (≈ 316 µg/mL)	0.11	4	–	–	–	–	–	–	–
CCP(=O)(OC)c1ccc2oc(-c3ccccc3C(F)F)nc2c1 (stereo not given)	–	2.8	> 250	0.03	< 3	5.73	16.2	11.2	–	–	–	–
CCP(=O)(OC)c1ccc2nc(-c3cncc(C(F)(F)F)c3)oc2c1 (stereo not given)	Not Active	2.41	603 (≈ 223 µg/mL)	0.2	> 240	–	–	–	–	–	–	–
CCP(=O)(OC)c1ccc2oc(-c3ccccc3OC(F)F)nc2c1 (stereo not given)	Not Active	2.45	366 (≈ 134 µg/mL)	0.03	< 3	–	18.8	15.7	–	–	–	–
CCP(=O)(OC)c1ccc2nc(-c3cccnc3C(F)(F)F)oc2c1 (stereo not given)	Not Active	1.98	699 (≈ 259 µg/mL)	0.24	5	–	–	–	–	–	–	–
CCP(=O)(OC)c1ccc2oc(-c3ccnc(OC(F)F)c3)nc2c1 (stereo not given)	–	2.2	733 (≈ 270 µg/mL)	0.14	> 240	> 30	22.3	20.6	Active	200	–	–
CCP(=O)(OC)c1ccc2nc(-c3cccc(OC(F)F)c3)oc2c1 (stereo not given)	Not Active	3.2	8.4 (≈ 3.09 µg/mL)	0.04	37	–	18.1	15.9	–	–	–	–
CCP(=O)(OC)c1ccc2oc(-c3cccc(OC(F)F)c3)nc2c1 (stereo not given)	–	–	–	–	13	> 30	13.3	9.37	–	–	–	–
CCP(=O)(OC)c1ccc2oc(-c3cccc(C(F)(F)F)c3)nc2c1 (stereo not given)	–	–	–	–	–	12.1	–	–	–	–	–	–
CCP(=O)(OC)c1ccc2oc(-c3cncc(C(F)(F)F)c3)nc2c1 (stereo not given)	Not Active	2.44	477 (≈ 177 µg/mL)	0.25	> 240	–	–	–	Active	–	–	–
CCP(=O)(OC)c1ccc2nc(-c3cncc(C(F)F)c3)oc2c1 (stereo not given)	Not Active	2.08	487 (≈ 172 µg/mL)	0.23	> 240	–	–	–	–	–	–	–
CCP(=O)(OC)c1ccc2oc(-c3ccc(F)cc3)nc2c1 (stereo not given)	–	2.8	378 (≈ 121 µg/mL)	–	–	0.115	18	15.7	–	200	95	–
CCP(=O)(OC)c1ccc2nc(-c3ccccc3C(F)F)oc2c1 (stereo not given)	Not Active	3.33	446 (≈ 157 µg/mL)	0.03	< 3	–	–	–	–	–	–	> 250
CCP(=O)(OC)c1ccc2oc(-c3cccc(C(F)F)c3)nc2c1 (stereo not given)	–	3.09	> 250	0.06	20	2.48	14.2	10.1	–	–	–	–
CCP(=O)(OC)c1ccc2oc(-c3ccc(OC)cc3)nc2c1 (stereo not given)	–	–	265 (≈ 87.8 µg/mL)	–	–	0.19	13.3	10.7	–	200	–	–
CCP(=O)(OC)c1ccc2nc(-c3ccc(C(F)F)cc3)oc2c1 (stereo not given)	Not Active	2.98	556 (≈ 195 µg/mL)	0.04	–	–	–	–	Active	–	–	–
CCP(=O)(OC)c1ccc2nc(-c3ccnc(OC(F)F)c3)oc2c1 (stereo not given)	–	2.6	834 (≈ 307 µg/mL)	0.07	> 240	> 30	21.8	16.9	–	–	–	–
CCP(=O)(OC)c1ccc2oc(-c3cncc(C(F)F)c3)nc2c1 (stereo not given)	Not Active	1.86	440 (≈ 155 µg/mL)	0.26	> 240	–	–	–	–	–	–	–
CCP(=O)(OC)c1ccc2oc(-c3cccc(OC)c3)nc2c1 (stereo not given)	–	3.19	> 250	0.04	< 3	0.088	15.7	12.6	–	–	–	–
CCP(=O)(OC)c1ccc2nc(-c3ccc4c(c3)OC(F)(F)O4)oc2c1 (stereo not given)	–	–	574 (≈ 219 µg/mL)	0.02	154	> 30	17.2	16.2	–	68.9	–	–
CCP(=O)(OC)c1ccc2oc(-c3ccc(F)cc3C(F)F)nc2c1 (stereo not given)	Not Active	3.4	518 (≈ 191 µg/mL)	0.03	13	–	–	–	–	–	–	–
CCP(=O)(OC)c1ccc2oc(-c3ccnc(C(F)(F)F)c3)nc2c1 (stereo not given)	Not Active	–	–	–	> 240	–	12.3	11	–	200	–	–
CCP(=O)(OC)c1ccc2oc(-c3ccc(C(F)F)cc3)nc2c1 (stereo not given)	Not Active	3.06	530 (≈ 186 µg/mL)	0.02	–	–	–	–	–	–	–	–
CCP(=O)(OC)c1ccc2nc(-c3ccc(F)cc3C(F)F)oc2c1 (stereo not given)	Not Active	3.59	469 (≈ 173 µg/mL)	0.03	38	–	12.3	11.5	–	–	–	–
CCP(=O)(OC)c1ccc2oc(-c3ccc4c(c3)OC(F)(F)O4)nc2c1 (stereo not given)	–	2.4	576 (≈ 220 µg/mL)	0.02	154	23.6	12.7	11.7	–	–	–	–
